The source of these data is ChEMBL document CHEMBL2057080, “Synthesis, biological evaluation, and structure-activity relationships of a novel class of apurinic/apyrimidinic endonuclease 1 inhibitors” (J Med Chem, 2012).

As usually defined, the IC50 is the concentration needed to halve the response being measured. As a reminder, the inhibition is the share of the control response that was lost under treatment.

In test [1] the target is T1, DNA repair nuclease/redox regulator APEX1 (Homo sapiens, UniProt P27695). Put plainly: Inhibition of recombinant APE1 using […]-5'-AP-DNA as substrate incubated for 15 mins prior to substrate addition measured after 5 mins by PAGE analysis.
Test [2] addresses T1, DNA repair nuclease/redox regulator APEX1. Briefly: Inhibition of APE1 in human HeLa whole cell extract using […]-5'-AP-DNA as substrate assessed as activity remaining at 100 uM incubated for 15 mins prior to substrate addition measured after 5 mins by PAGE analysis relative to control. Summed up:
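HeLa whole cell extract (300 ng; KCl-extracted hypotonic lysate) was preincubated with inhibitor for 15 min at room temperature, at 100 µM or at 0–100 µM. Then 0.5 pmol 32P AP-DNA was added for 5 min at 37 °C. Samples were run on denaturing PAGE, and incision is reported relative to the no-inhibitor control, from three independent measurements.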

Test [3] has the same target. Briefly: Inhibition of human recombinant APE1 after 15 mins by fluorescence based HTS assay. Summed up: (§1)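 APE1 inhibition was measured in the fluorescence-based qHTS format at up to 57 µM. IC50 is the average of three separate experiments.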
Test [4] shares this target. Put plainly: Inhibition of APE1 in human HeLa cells assessed as accumulation of genomic AP sites […] after 24 hrs by aldehyde reactive probe-based assay relative to control. In kind it is cell-based. The method in brief:
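HeLa cells at 80% confluency were exposed for 24 h at 37 °C to DMSO, 275 µM MMS, or 7.5 µM inhibitor, each alone, or to 275 µM MMS plus 7.5 µM inhibitor. Genomic DNA was isolated and adjusted to 100 ng/µL. 10 µL was labelled with aldehyde reactive probe (biotin-hydrazide reagent) and AP sites were quantified by kit. Samples ran in triplicate and were compared with a Student's t test.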

Test [5] has the same target. Briefly: Inhibition of human recombinant APE1 at 57 uM after 15 mins by fluorescence based HTS assay. The method in brief: as §1

Activity calls are given as the source filed them. The calls are words filed in the database; no cut-off is given here.

T1 sequence (P27695 whole entry): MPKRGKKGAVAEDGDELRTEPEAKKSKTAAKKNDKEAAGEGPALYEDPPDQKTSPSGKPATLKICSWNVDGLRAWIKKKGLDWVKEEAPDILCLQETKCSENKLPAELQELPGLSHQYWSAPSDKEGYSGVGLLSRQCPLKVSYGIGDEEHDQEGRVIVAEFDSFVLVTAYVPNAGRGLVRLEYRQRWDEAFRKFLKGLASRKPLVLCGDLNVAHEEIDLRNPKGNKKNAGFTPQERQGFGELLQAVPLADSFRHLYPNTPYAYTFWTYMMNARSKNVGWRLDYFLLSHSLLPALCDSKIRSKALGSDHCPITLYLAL

For the molecule `CC(=O)Nc1sc2c(c1-c1nc3ccccc3s1)CN(C(C)C)C2`, the half-maximal inhibitory concentration (IC50) in test [1] stood at 4 µM; in test [3], 3.1 µM. Besides, the Activity in test [2] amounted to 57%.
`COS(C)(=O)=O`: the inhibition entry in test [4] was “Active”.
Regarding `CC(=O)Nc1sc2c(c1-c1nc3ccccc3s1)CCN(C(C)C)CC2`, the IC50 was found to be 13 µM in test [1] and 17.6 µM in test [3]. Also, the Activity in test [2] was determined as 1.1%.
As for `CC(=O)Nc1sc2c(c1-c1ccco1)CCNC2`, the inhibition in test [5] turned out to be 41%.
The same measure, in the same setting: in the case of `O=C(Nc1sc2c(c1-c1nc3ccccc3s1)CCNC2)C1CCCC1` it was 55%.
As for `CC(=O)Nc1sc2c(c1-c1nc3ccccc3s1)CCNC2`, the 50% inhibitory concentration (IC50) worked out at 5 µM in test [1] and 2.9 µM in test [3]. The Activity in test [2] is 1.4%.
As for `CC(=O)Nc1sc2c(c1-c1nc3ccccc3s1)CCN(C)C2`, the IC50 in test [1] was 5 µM; in test [3], 3.8 µM. For the same molecule, the Activity in test [2] worked out at 26%.
